Structures can show the parent of a compound that is named as a salt. Active and inactive are the calls of the source. The rule behind the calls is not given here.
How the values were obtained:
Histone deacetylase = assay: Inhibition of HDAC in human HeLa nuclear extract using fluoroscence-labeled acetylated peptide as substrate by fluorometric assay; assay type: subcellular, Nucleus
SW-620 [1] = assay: Cytotoxicity against human SW620 cells by colorimetric method; assay type: functional, cell-based
PC-3 = assay: Cytotoxicity against human PC3 cells by colorimetric method; assay type: functional, cell-based
NCI-H23 [2] = assay: Cytotoxicity against human NCI-H23 cells by colorimetric method; assay type: functional, cell-based
Histone deacetylase 2 = Histone deacetylase 2 (Homo sapiens, UniProt Q92769); assay: Inhibition of HDAC2 (unknown origin)
Homo sapiens = organism: Homo sapiens; assay: Selectivity index, ratio of IC50 for HDAC2 (unknown origin) to IC50 for HDAC6 (unknown origin)
[3] = target: T1, Protein deacetylase HDAC6 (Homo sapiens, UniProt Q9UBN7); assay: Inhibition of HDAC6 (unknown origin)
T1 sequence (Q9UBN7 whole entry): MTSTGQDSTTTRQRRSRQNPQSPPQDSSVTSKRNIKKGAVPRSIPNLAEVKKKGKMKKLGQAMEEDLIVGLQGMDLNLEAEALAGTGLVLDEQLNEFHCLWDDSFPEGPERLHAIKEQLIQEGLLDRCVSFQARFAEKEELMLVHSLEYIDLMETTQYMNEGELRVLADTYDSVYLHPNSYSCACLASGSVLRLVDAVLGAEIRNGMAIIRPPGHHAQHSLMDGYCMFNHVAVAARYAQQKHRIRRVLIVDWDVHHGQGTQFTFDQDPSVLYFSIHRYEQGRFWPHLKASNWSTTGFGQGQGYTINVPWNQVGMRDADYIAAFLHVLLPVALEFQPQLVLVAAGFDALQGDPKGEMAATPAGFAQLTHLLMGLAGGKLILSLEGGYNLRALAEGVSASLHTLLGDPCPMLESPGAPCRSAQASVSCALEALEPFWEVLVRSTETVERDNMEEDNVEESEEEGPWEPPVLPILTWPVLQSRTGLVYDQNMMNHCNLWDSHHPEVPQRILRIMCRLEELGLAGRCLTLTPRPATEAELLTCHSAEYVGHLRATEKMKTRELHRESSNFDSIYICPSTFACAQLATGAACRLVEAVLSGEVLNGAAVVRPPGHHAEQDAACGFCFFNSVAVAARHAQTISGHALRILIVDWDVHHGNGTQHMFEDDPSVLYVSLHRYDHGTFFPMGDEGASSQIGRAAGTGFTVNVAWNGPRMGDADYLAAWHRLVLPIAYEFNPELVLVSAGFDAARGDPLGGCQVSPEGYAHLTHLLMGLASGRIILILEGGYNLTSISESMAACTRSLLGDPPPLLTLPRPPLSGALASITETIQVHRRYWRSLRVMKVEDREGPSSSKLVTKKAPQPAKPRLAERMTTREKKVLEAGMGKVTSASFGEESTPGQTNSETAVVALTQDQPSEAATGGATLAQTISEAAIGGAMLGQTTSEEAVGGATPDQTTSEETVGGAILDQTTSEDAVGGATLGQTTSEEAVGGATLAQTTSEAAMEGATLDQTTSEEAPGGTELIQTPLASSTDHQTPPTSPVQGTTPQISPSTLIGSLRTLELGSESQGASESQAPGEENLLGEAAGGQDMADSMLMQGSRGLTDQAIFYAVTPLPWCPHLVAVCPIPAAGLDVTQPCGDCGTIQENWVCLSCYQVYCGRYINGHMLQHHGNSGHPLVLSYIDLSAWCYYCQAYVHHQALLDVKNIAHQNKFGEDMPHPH

NCI-H23 [4] = assay: Potency index, ratio of adriamycin IC50 to compound IC50 for human NCI-H23 cells by colorimetric method; assay type: functional
In short: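 Growth inhibition of cancer cells read by a colorimetric method with slight modifications. IC50 is the concentration giving 50% reduction in cell growth, computed by the Probits method and averaged over three independent experiments. The index is the reference drug's IC50 divided by the compound's IC50 in the same cell line.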

SW-620 [5] = assay: Induction of apoptosis in human SW620 cells assessed as early apoptotic cells by flow cytometry; assay type: functional, cell-based
SW-620 [6] = assay: Induction of cell cycle arrest in human SW-620 cells assessed as accumulation at G0/G1 phase by flow cytometry; assay type: functional, cell-based
SW-620 [7] = assay: Induction of cell cycle arrest in human SW-620 cells assessed as accumulation at S phase by flow cytometry; assay type: functional, cell-based

Chain of Histone deacetylase 2 (Q92769 whole entry): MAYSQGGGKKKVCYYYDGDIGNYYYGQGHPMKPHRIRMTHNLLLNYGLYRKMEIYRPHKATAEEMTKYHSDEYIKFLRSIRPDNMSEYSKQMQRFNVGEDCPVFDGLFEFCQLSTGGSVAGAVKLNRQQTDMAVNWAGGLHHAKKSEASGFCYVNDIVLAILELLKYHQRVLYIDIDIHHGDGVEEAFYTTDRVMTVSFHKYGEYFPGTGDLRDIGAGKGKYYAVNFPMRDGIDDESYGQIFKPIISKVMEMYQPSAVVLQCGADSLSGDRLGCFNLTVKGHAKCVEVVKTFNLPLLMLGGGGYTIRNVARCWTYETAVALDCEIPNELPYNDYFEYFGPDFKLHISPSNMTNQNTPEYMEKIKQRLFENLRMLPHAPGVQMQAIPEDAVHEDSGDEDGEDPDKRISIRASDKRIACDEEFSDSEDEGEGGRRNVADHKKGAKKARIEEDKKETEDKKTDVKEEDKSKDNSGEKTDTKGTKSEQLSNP

SMILES	IC50 (Histone deacetylase) [nM]	IC50 (SW-620 [1]) [nM]	IC50 (PC-3) [nM]	IC50 (NCI-H23 [2]) [nM]	IC50 (Histone deacetylase 2) [nM]	Ratio IC50 (Homo sapiens)	IC50 [3] [nM]	Ratio IC50 (NCI-H23 [4])	Activity (SW-620 [5])	Activity (SW-620 [6])	Activity (SW-620 [7])
O=C(NO)c1ccc(CN2C(=O)/C(=C3\Nc4ccccc4\C3=N/O)c3cc(Cl)ccc32)cc1	174	60	50	50	187	11.7	16	<=10			
COc1ccc2c(c1)/C(=C1/Nc3ccccc3/C1=N\O)C(=O)N2Cc1ccc(C(=O)NO)cc1	25	40	30	90	31		30	<=10			
O=C(CCCCCCN1C(=O)/C(=C2\Nc3ccccc3\C2=N/O)c2cc(Br)ccc21)NO	4	90	30	9				<=10			
O=C(/C=C/c1ccc(CN2C(=O)/C(=C3\Nc4ccccc4\C3=N/O)c3ccccc32)cc1)NO	95	50	50	9				<=10	Active	Active	Active
O=C(/C=C/c1ccc(CN2C(=O)/C(=C3\Nc4ccccc4\C3=N/O)c3cc(F)ccc32)cc1)NO	422	50	50	8				<=10			
O=C(NO)c1ccc(CN2C(=O)/C(=C3\Nc4ccccc4\C3=N/O)c3cc(Br)ccc32)cc1	39	70	50	7	75		24	<=10			
COc1ccc2c(c1)/C(=C1/Nc3ccccc3/C1=N\O)C(=O)N2Cc1ccc(/C=C/C(=O)NO)cc1	5	40	30	50				<=10			
COc1ccc2c(c1)/C(=C1/Nc3ccccc3/C1=N\O)C(=O)N2CCCCCCC(=O)NO	21	30	50	70				<=10			
Cc1ccc2c(c1)/C(=C1/Nc3ccccc3/C1=N\O)C(=O)N2Cc1ccc(C(=O)NO)cc1	5	30	90	10	21		20	<=10			
O=C(/C=C/c1ccc(CN2C(=O)/C(=C3\Nc4ccccc4\C3=N/O)c3cccc(Cl)c32)cc1)NO	604	60	90	50				<=10			
O=C(CCCCCCN1C(=O)/C(=C2\Nc3ccccc3\C2=N/O)c2cc(Cl)ccc21)NO	3	60	90	30				<=10			
O=C(CCCCCCN1C(=O)/C(=C2\Nc3ccccc3\C2=N/O)c2ccccc21)NO	22	90	50	90				<=10	Active		
O=C(CCCCCCC(=O)Nc1ccccc1)NO									Active		
O=C(/C=C/c1ccc(CN2C(=O)/C(=C3\Nc4ccccc4\C3=N/O)c3cc(Br)ccc32)cc1)NO	183	60	90	9				<=10			
Cc1ccc2c(c1)/C(=C1/Nc3ccccc3/C1=N\O)C(=O)N2Cc1ccc(/C=C/C(=O)NO)cc1	20	50	60	10				<=10			
Cc1ccc2c(c1)/C(=C1/Nc3ccccc3/C1=N\O)C(=O)N2CCCCCCC(=O)NO	18	50	80	10				<=10			
O=C(CCCCCCN1C(=O)/C(=C2\Nc3ccccc3\C2=N/O)c2cc(F)ccc21)NO	14	80	12	8				<=10			
O=C(CCCCCCN1C(=O)/C(=C2\Nc3ccccc3\C2=N/O)c2cccc(Cl)c21)NO	7	90	30	50				<=10			
O=C(NO)c1ccc(CN2C(=O)/C(=C3\Nc4ccccc4\C3=N/O)c3cccc(Cl)c32)cc1	71	90	60	60	88		49	<=10			
O=C(NO)c1ccc(CN2C(=O)/C(=C3\Nc4ccccc4\C3=N/O)c3cc(F)ccc32)cc1	218	20	50	30	194	4.5	43	<=10			
O=C(/C=C/c1ccc(CN2C(=O)/C(=C3\Nc4ccccc4\C3=N/O)c3cc(Cl)ccc32)cc1)NO	318	80	60	7				<=10			
COc1cccc2c1C(=O)c1c(O)c3c(c(O)c1C2=O)C[C@@](O)(C(=O)CO)C[C@@H]3O[C@H]1C[C@H](N)[C@H](O)[C@H](C)O1 [DOXORUBICIN HYDROCHLORIDE]		90	90	90							
O=C(NO)c1ccc(CN2C(=O)/C(=C3\Nc4ccccc4\C3=N/O)c3ccccc32)cc1	195	70	60	70	205	29	7	<=10		Active	
O=C1Nc2ccccc2/C1=C1/Nc2ccccc2/C1=N\O		13500	15800	11200							
